Consider one compound from ChEMBL document CHEMBL1649230, “Aryl rhodanines specifically inhibit staphylococcal and enterococcal biofilm formation” (Antimicrob Agents Chemother, 2009).

SMILES strings stand for the structures. The source made the active and inactive calls. The calls are words filed in the database; no cut-off is given here.

The subject of experiment [1] is Staphylococcus aureus. Nature of the experiment: Antimicrobial activity against Staphylococcus aureus ATCC 35556 assessed as inhibition of primary adhesion of bacterial biofilm to silicone disk surface under shaking condition at 4 times MBIC after 30 mins by fluorescence emission using BaclLight Live Dead stain. Type of experiment: functional, organism-based.
Experiment [2] deals with Staphylococcus aureus. Description: Effect on PNAG synthesis in Staphylococcus aureus ATCC 35556 by dot blot Western analysis. Type of experiment: functional, organism-based. A digest of the protocol: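 PNAG extracts were made from S. aureus ATCC 35556 grown with compound at 0× to 8× MBIC. Extracts were serially diluted 1:4, spotted onto nitrocellulose and probed with WGA-HRP, detected by chemiluminescent substrate on film. A PNAG-defective Δica::Tc strain extract served as the specificity control.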

As for `CCOc1cc(/C=C2\SC(=S)N(c3ccc(F)cc3)C2=O)ccc1O`, the inhibition result with Staphylococcus aureus [1] is “Active”. Moreover, the inhibition entry with Staphylococcus aureus [2] was “inactive”.
